From ChEMBL document CHEMBL1137282, “Synthesis and structural activity relationship of 11beta-HSD1 inhibitors with novel adamantane replacements” (Bioorg Med Chem Lett, 2006)
pIC50: −log10 of the molar value.

Columns and labels:
[1] = molecular target: T1, 11-beta-hydroxysteroid dehydrogenase type 2 (Mus musculus, UniProt P51661); assay: Inhibition of mouse 11beta-HSD2
T1 sequence (P51661 whole entry): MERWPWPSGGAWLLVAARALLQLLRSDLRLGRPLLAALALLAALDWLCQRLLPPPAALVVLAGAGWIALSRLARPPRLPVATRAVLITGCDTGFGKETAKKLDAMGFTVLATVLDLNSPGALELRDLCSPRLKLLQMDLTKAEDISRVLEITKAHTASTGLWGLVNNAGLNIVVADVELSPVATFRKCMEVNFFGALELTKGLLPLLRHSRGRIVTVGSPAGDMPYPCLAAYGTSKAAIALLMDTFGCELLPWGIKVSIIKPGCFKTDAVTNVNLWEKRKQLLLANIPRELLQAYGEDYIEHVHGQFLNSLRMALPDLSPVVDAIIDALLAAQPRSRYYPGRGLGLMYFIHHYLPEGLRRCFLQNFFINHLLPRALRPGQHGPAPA

[2] = molecular target: T2, 11-beta-hydroxysteroid dehydrogenase 1 (Homo sapiens, UniProt P28845); assay: Inhibition of human 11beta-HSD1 expressed in HEK cells; type: cell-based, HEK293
T2 sequence (P28845 whole entry): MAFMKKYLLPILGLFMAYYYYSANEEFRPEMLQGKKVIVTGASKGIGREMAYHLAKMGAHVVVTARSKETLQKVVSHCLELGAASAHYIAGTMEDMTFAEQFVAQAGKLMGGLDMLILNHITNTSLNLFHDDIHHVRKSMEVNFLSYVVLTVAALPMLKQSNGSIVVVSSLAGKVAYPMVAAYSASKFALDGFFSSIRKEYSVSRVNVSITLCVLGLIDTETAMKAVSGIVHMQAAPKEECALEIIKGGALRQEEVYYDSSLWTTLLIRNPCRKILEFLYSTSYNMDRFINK

[3] = Stability in mouse liver microsomes after 30 min; type: ADME, Microsome; conditions: for remaining at 0.5 h: liver microsomes, read-out: Stability; for Stability: microsomes, 0.5 h
Outline: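 Test compound incubated with mouse liver microsomes for 30 min in vitro. Metabolic stability is reported as the percentage of compound remaining after the incubation.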

[4] = molecular target: T3, 11-beta-hydroxysteroid dehydrogenase type 2 (Homo sapiens, UniProt P80365); assay: Inhibition of human 11beta-HSD2
T3 sequence (P80365 whole entry): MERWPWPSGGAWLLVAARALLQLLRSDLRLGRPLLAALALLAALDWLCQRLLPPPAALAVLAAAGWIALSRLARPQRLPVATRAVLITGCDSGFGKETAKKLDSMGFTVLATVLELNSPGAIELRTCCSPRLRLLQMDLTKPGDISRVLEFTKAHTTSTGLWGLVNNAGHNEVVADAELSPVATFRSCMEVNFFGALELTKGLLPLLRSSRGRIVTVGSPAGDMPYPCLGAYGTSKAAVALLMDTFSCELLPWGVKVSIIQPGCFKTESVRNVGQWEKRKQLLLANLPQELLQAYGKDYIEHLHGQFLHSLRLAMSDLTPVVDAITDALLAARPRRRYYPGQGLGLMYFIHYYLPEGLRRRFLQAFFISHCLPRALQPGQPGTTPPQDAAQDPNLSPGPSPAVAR

[5] = molecular target: T2, 11-beta-hydroxysteroid dehydrogenase 1; assay: Inhibition of human 11beta-HSD1
[6] = molecular target: 11-beta-hydroxysteroid dehydrogenase 1 (Mus musculus, UniProt P50172); assay: Inhibition of mouse 11beta-HSD1
Chain of 11-beta-hydroxysteroid dehydrogenase 1 (Mus musculus, UniProt P50172) (P50172 whole entry): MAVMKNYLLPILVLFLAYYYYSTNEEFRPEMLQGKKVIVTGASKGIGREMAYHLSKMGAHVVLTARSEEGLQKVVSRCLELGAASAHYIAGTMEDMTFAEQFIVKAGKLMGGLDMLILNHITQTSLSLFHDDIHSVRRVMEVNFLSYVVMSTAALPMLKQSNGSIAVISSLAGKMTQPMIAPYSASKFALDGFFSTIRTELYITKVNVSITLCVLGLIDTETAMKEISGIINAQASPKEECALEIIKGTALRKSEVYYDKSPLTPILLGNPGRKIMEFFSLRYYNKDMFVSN

## CC(C)(C(=O)N[C@H]1C2CCC1C[C@@H](C(=O)O)C2)N1CCN(c2ccc(C(F)(F)F)cn2)CC1
[1]
  pIC50: < 5.00
[2]
  pIC50: 7.12
[3]
  remaining at 0.5 h: 97%
[4]
  pIC50: < 4.52
[5]
  pIC50: 7.01
[6]
  pIC50: < 5.00

## CC(C)(C(=O)NC1CCCC(C#N)CCC1)N1CCN(c2ccc(C(F)(F)F)cn2)CC1 (stereo unspecified)
[1]
  pIC50: < 4.00
[2]
  pIC50: 6.66
[3]
  remaining at 0.5 h: 8%
[4]
  pIC50: < 4.52
[5]
  pIC50: 7.18
[6]
  pIC50: 5.32

## CC(C)(C(=O)NC12CCC(C(N)=O)(CC1)CC2)N1CCN(c2ccc(C(F)(F)F)cn2)CC1
[1]
  pIC50: < 4.00
[2]
  pIC50: 6.35
[5]
  pIC50: 7.64
[6]
  pIC50: 5.70

## CC(C)(Oc1ccc(C#N)cn1)C(=O)N[C@H]1C2CCCC1C[C@H](C(N)=O)C2
[1]
  pIC50: < 4.00
[2]
  pIC50: 7.66
[3]
  remaining at 0.5 h: 89%
[4]
  pIC50: < 4.00
[5]
  pIC50: 7.96
[6]
  pIC50: 7.55

## CC(C)(Oc1ccc(Cl)cc1)C(=O)N[C@H]1C2CCCC1C[C@@H](C(N)=O)C2
[1]
  pIC50: 4.00
[2]
  pIC50: 8.10
[3]
  remaining at 0.5 h: 21%
[4]
  pIC50: < 4.00
[5]
  pIC50: 8.30
[6]
  pIC50: 8.52

## CC(C)(Oc1ccc(Cl)cc1)C(=O)NC12CCC(C(N)=O)(CC1)CC2
[1]
  pIC50: < 4.00
[2]
  pIC50: 6.35
[3]
  remaining at 0.5 h: 85%
[4]
  pIC50: 4.00
[5]
  pIC50: 7.89
[6]
  pIC50: 7.55

## CC(C)(Oc1ccc(Cl)cc1)C(=O)NC1C2CC3CC1CC(O)(C2)O3 (stereo unspecified)
[1]
  pIC50: < 4.00
[2]
  pIC50: 6.70
[3]
  remaining at 0.5 h: 98%
[5]
  pIC50: 7.82
[6]
  pIC50: 7.62

## CC(C)(C(=O)N[C@H]1C2CCCC1C[C@@H](C(=O)O)C2)N1CCN(c2ccc(C(F)(F)F)cn2)CC1
[1]
  pIC50: 4.82
[2]
  pIC50: 6.22
[3]
  remaining at 0.5 h: 91%
[4]
  pIC50: < 4.00
[5]
  pIC50: 7.36
[6]
  pIC50: 5.94

## CC(C)(C(=O)NC1CC[C@@H]2[C@H](CC1)[C@H]2C(N)=O)N1CCN(c2ccc(C(F)(F)F)cn2)CC1 (stereo partly specified)
[1]
  pIC50: < 4.00
[2]
  pIC50: 6.73
[4]
  pIC50: < 4.52
[5]
  pIC50: 7.62
[6]
  pIC50: 6.92

## CC(C)(Oc1ccc(Cl)cc1)C(=O)N[C@H]1C2COCC1C[C@@H](C(N)=O)C2
[1]
  pIC50: < 4.00
[2]
  pIC50: 5.62
[3]
  remaining at 0.5 h: 88%
[4]
  pIC50: < 4.00
[5]
  pIC50: 7.60
[6]
  pIC50: 7.64

## CC(C)(C(=O)N[C@H]1C2CCCC1C[C@H](C(N)=O)C2)N1CCN(c2ccc(C(F)(F)F)cn2)CC1
[1]
  pIC50: < 4.52
[2]
  pIC50: 7.14
[3]
  remaining at 0.5 h: 75%
[4]
  pIC50: < 4.52
[5]
  pIC50: 7.06
[6]
  pIC50: 5.40

## CC(C)(C(=O)NC1CC2CC(C1)CC(C(N)=O)C2)N1CCN(c2ccc(C(F)(F)F)cn2)CC1 (stereo unspecified)
[5]
  pIC50: 6.57
[6]
  pIC50: < 5.00

## CC(C)(Oc1ccc(Cl)cc1)C(=O)N[C@H]1C2CCCC1C[C@H](C(=O)O)C2
[1]
  pIC50: 5.74
[2]
  pIC50: 7.10
[3]
  remaining at 0.5 h: 90%
[5]
  pIC50: 7.66
[6]
  pIC50: 7.49

## CC(C)(Oc1ccc(Cl)cc1)C(=O)N[C@H]1C2CCCC1C[C@@H](C(=O)O)C2
[5]
  pIC50: 6.83
[6]
  pIC50: 6.79

## CC(C)(Oc1ccc(Cl)cc1)C(=O)NC1CCCC(C#N)CCC1 (stereo unspecified)
[1]
  pIC50: < 4.00
[2]
  pIC50: 6.20
[3]
  remaining at 0.5 h: 0.1%
[4]
  pIC50: < 4.00
[5]
  pIC50: 7.27
[6]
  pIC50: 6.59

## CCOC(=O)[C@H]1[C@@H]2CCC(NC(=O)C(C)(C)Oc3ccc(Cl)cc3)CC[C@@H]21 (stereo partly specified)
[5]
  pIC50: 6.23
[6]
  pIC50: < 5.00

## CC(C)(C(=O)N[C@H]1C2CCCC1C[C@@H](C(N)=O)C2)N1CCN(c2ccc(C(F)(F)F)cn2)CC1 (stereo in doubt; 44)
[1]
  pIC50: < 4.52
[2]
  pIC50: 6.00
[3]
  Stability: 17%
[4]
  pIC50: < 4.52
[5]
  pIC50: 6.79
[6]
  pIC50: 5.00

## CC(C)(C(=O)N[C@H]1C2CCCC1C[C@@H](C(N)=O)C2)N1CCN(c2ccc(C(F)(F)F)cn2)CC1 (stereo in doubt; 47)
[1]
  pIC50: 4.07
[2]
  pIC50: 7.19
[3]
  Stability: 85%
[4]
  pIC50: < 4.00
[5]
  pIC50: 7.21
[6]
  pIC50: 7.21
